Test results reported in ChEMBL document CHEMBL1146340, “Synthesis of the 5-phosphono-pent-2-en-1-yl nucleosides: a new class of antiviral acyclic nucleoside phosphonates” (Bioorg Med Chem, 2007).

What was measured:
[1] = Cytotoxicity against human MRC5 cells by neutral red uptake assay; assay type: cell-based
Method in brief: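 MRC-5 human lung fibroblasts seeded at 2.5 x 10^4 cells/well and incubated 24 h. Medium then replaced with MEM plus 2% FBS. Drug diluted serially 5-fold from 100 μM to 0.03 μM and exposed for 7 days. Cells stained with neutral red for 1 h, dye solubilized in 1% acetic acid/50% ethanol, OD read at 540 nm. CC50 (50% viability reduction) calculated; mean ± SD of 3 experiments.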

[2] = Specificity index, Ratio of CC50 for MCR5 cells to EC50 for HSV1; assay type: functional
Method in brief: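 Ratio of CC50 to EC50, both measured in MRC-5 human lung fibroblasts. […] CC50: neutral red uptake after 7 days, 5-fold dilutions from 100 μM to 0.03 μM, OD 540 nm; mean of 3 experiments.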

## CCCCCCCCCCCCCCCCOCCCOP(=O)(O)CC/C=C\Cn1cnc2c(=O)nc(N)[nH]c21
[1]
  CC50: 12.2 µM
[2]
  Selectivity index: 2.1

## Nc1ncnc2c1ncn2C/C=C\CCP(=O)(O)O
[1]
  CC50: > 100 µM

## Cc1cn(C/C=C\CCP(=O)(O)O)c(=O)[nH]c1=O
[1]
  CC50: > 100 µM

## CCCCCCCCCCCCCCCCOCCCOP(=O)(O)CC/C=C\Cn1cnc2c(N)ncnc21
[1]
  CC50: 17.3 µM
[2]
  Selectivity index: 0.96

## Nc1ccn(C/C=C\CCP(=O)(O)O)c(=O)n1
[1]
  CC50: > 100 µM

## CCCCCCCCCCCCCCCCOCCCOP(=O)(O)CC/C=C\Cn1ccc(=O)[nH]c1=O
[1]
  CC50: 51 µM

## Nc1nc(=O)c2ncn(C/C=C\CCP(=O)(O)O)c2[nH]1
[1]
  CC50: > 100 µM

## CCCCCCCCCCCCCCCCOCCCOP(=O)(O)CC/C=C\Cn1ccc(N)nc1=O
[1]
  CC50: 11.2 µM
[2]
  Selectivity index: 2.38

## CCCCCCCCCCCCCCCCOCCCOP(=O)(O)CC/C=C\Cn1cc(C)c(=O)[nH]c1=O
[1]
  CC50: 7.4 µM
[2]
  Selectivity index: 8.22

## O=c1nc(O)ccn1C/C=C\CCP(=O)(O)O
[1]
  CC50: > 100 µM
